tested on: Rattus norvegicus; assay: Antiinflammatory activity against carrageenan induced albino Sprague-Dawley rat paw edema model assessed as paw diameter at 10 mg/kg, po pretreated for 1 hr followed by carrageenan challenge and measured at 4 hrs post-carrageenan injection (reference value: 4.88 +/- 0.1 mm); format: functional; settings: not given

SMILES | Activity [mm]
Cc1cccc(/C=C/C2=NNC(=O)CC2)c1 | 3.8
Cc1cccc(/C=C/c2ccc(=O)[nH]n2)c1 | 3.82
COc1ccccc1/C=C/c1ccc(=O)n(-c2ccc(F)cc2)n1 | 3.85
O=C1CCC(/C=C/c2cccnc2)=NN1 | 3.78
Cc1ccc(-c2cc(C(F)(F)F)nn2-c2ccc(S(N)(=O)=O)cc2)cc1 [CELECOXIB] | 3.78
COc1ccc2c(c1)c(CC(=O)O)c(C)n2C(=O)c1ccc(Cl)cc1 [INDOMETHACIN] | 3.73

tested on: Rattus norvegicus; assay: Antiinflammatory activity against carrageenan-induced albino Sprague-Dawley rat paw edema model assessed as paw edema at 10 mg/kg, po pretreated for 1 hr followed by carrageenan challenge and measured at 2 hrs post-carrageenan injection (reference value: 36.4%); format: functional; settings: not given

SMILES | Activity [%]
Cc1cccc(/C=C/C2=NNC(=O)CC2)c1 | 11.6
Cc1cccc(/C=C/c2ccc(=O)[nH]n2)c1 | 8.7
COc1ccccc1/C=C/c1ccc(=O)n(-c2ccc(F)cc2)n1 | 9.4
O=C1CCC(/C=C/c2cccnc2)=NN1 | 9.3
Cc1ccc(-c2cc(C(F)(F)F)nn2-c2ccc(S(N)(=O)=O)cc2)cc1 [CELECOXIB] | 11.4
COc1ccc2c(c1)c(CC(=O)O)c(C)n2C(=O)c1ccc(Cl)cc1 [INDOMETHACIN] | 10.3

tested on: not listed separately; assay: Ulcerogenicity in albino rat assessed as severity of gastric lesions at 10 mg/kg, po administered as single dose after 18 hrs of starvation challenge and measured after 4 hrs; format: toxicity, organism-based; settings: in vivo
In short: (§1)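 Adult male albino rats fasted 18 h, then dosed orally at 10 mg/kg (saline control, reference drugs); six rats per group. Killed 4 h after treatment. Stomachs removed and examined macroscopically for hyperemia, single or multiple lesions, erosion, ulcer or perforation. Number of ulcers and occurrence of hyperemia recorded.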

SMILES | UI
Cc1cccc(/C=C/C2=NNC(=O)CC2)c1 | 0.4
Cc1cccc(/C=C/c2ccc(=O)[nH]n2)c1 | 0
COc1ccccc1/C=C/c1ccc(=O)n(-c2ccc(F)cc2)n1 | 0
O=C1CCC(/C=C/c2cccnc2)=NN1 | 0
Cc1ccc(-c2cc(C(F)(F)F)nn2-c2ccc(S(N)(=O)=O)cc2)cc1 [CELECOXIB] | 6.2
COc1ccc2c(c1)c(CC(=O)O)c(C)n2C(=O)c1ccc(Cl)cc1 [INDOMETHACIN] | 12.4

tested on: Rattus norvegicus; assay: Antiinflammatory activity against carrageenan induced albino Sprague-Dawley rat paw edema model assessed as paw diameter at 10 mg/kg, po pretreated for 1 hr followed by carrageenan challenge and measured at 3 hrs post-carrageenan injection (reference value: 4.79 +/- 0.1 mm); format: functional; settings: not given

SMILES | Activity [mm]
Cc1cccc(/C=C/C2=NNC(=O)CC2)c1 | 3.84
Cc1cccc(/C=C/c2ccc(=O)[nH]n2)c1 | 3.84
COc1ccccc1/C=C/c1ccc(=O)n(-c2ccc(F)cc2)n1 | 3.88
O=C1CCC(/C=C/c2cccnc2)=NN1 | 3.81
Cc1ccc(-c2cc(C(F)(F)F)nn2-c2ccc(S(N)(=O)=O)cc2)cc1 [CELECOXIB] | 3.83
COc1ccc2c(c1)c(CC(=O)O)c(C)n2C(=O)c1ccc(Cl)cc1 [INDOMETHACIN] | 3.81

tested on: Rattus norvegicus; assay: Antiinflammatory activity against carrageenan-induced albino Sprague-Dawley rat paw edema model assessed as paw diameter at 10 mg/kg, po pretreated for 1 hr followed by carrageenan challenge and measured immediately after carrageenan injection (reference value: 3.46 +/- 0.08 mm); format: functional; settings: not given

SMILES | Activity [mm]
Cc1cccc(/C=C/C2=NNC(=O)CC2)c1 | 3.51
Cc1cccc(/C=C/c2ccc(=O)[nH]n2)c1 | 3.55
COc1ccccc1/C=C/c1ccc(=O)n(-c2ccc(F)cc2)n1 | 3.59
O=C1CCC(/C=C/c2cccnc2)=NN1 | 3.53
Cc1ccc(-c2cc(C(F)(F)F)nn2-c2ccc(S(N)(=O)=O)cc2)cc1 [CELECOXIB] | 3.48
COc1ccc2c(c1)c(CC(=O)O)c(C)n2C(=O)c1ccc(Cl)cc1 [INDOMETHACIN] | 3.49

tested on: Rattus norvegicus; assay: Antiinflammatory activity against carrageenan induced albino Sprague-Dawley rat paw edema model assessed as paw edema at 10 mg/kg, po pretreated for 1 hr followed by carrageenan challenge and measured at 4 hrs post-carrageenan injection (reference value: 41%); format: functional; settings: not given

SMILES | Activity [%]
Cc1cccc(/C=C/C2=NNC(=O)CC2)c1 | 8.2
Cc1cccc(/C=C/c2ccc(=O)[nH]n2)c1 | 7.6
COc1ccccc1/C=C/c1ccc(=O)n(-c2ccc(F)cc2)n1 | 7.2
O=C1CCC(/C=C/c2cccnc2)=NN1 | 7
Cc1ccc(-c2cc(C(F)(F)F)nn2-c2ccc(S(N)(=O)=O)cc2)cc1 [CELECOXIB] | 8.6
COc1ccc2c(c1)c(CC(=O)O)c(C)n2C(=O)c1ccc(Cl)cc1 [INDOMETHACIN] | 8

tested on: Rattus norvegicus; assay: Antiinflammatory activity against carrageenan induced albino Sprague-Dawley rat paw edema model assessed as paw diameter at 10 mg/kg, po pretreated for 1 hr followed by carrageenan challenge and measured at 2 hrs post-carrageenan injection (reference value: 4.72 +/- 0.08 mm); format: functional; settings: not given

SMILES | Activity [mm]
Cc1cccc(/C=C/C2=NNC(=O)CC2)c1 | 3.92
Cc1cccc(/C=C/c2ccc(=O)[nH]n2)c1 | 3.86
COc1ccccc1/C=C/c1ccc(=O)n(-c2ccc(F)cc2)n1 | 3.93
O=C1CCC(/C=C/c2cccnc2)=NN1 | 3.86
Cc1ccc(-c2cc(C(F)(F)F)nn2-c2ccc(S(N)(=O)=O)cc2)cc1 [CELECOXIB] | 3.88
COc1ccc2c(c1)c(CC(=O)O)c(C)n2C(=O)c1ccc(Cl)cc1 [INDOMETHACIN] | 3.85

tested on: not listed separately; assay: Ulcerogenicity in albino rat assessed as gastric lesions at 10 mg/kg, po administered as single dose after 18 hrs of starvation challenge and measured after 4 hrs; format: toxicity, organism-based; settings: in vivo; in short: as §1

SMILES | UI
Cc1cccc(/C=C/C2=NNC(=O)CC2)c1 | 0.2
Cc1cccc(/C=C/c2ccc(=O)[nH]n2)c1 | 0
COc1ccccc1/C=C/c1ccc(=O)n(-c2ccc(F)cc2)n1 | 0
O=C1CCC(/C=C/c2cccnc2)=NN1 | 0
Cc1ccc(-c2cc(C(F)(F)F)nn2-c2ccc(S(N)(=O)=O)cc2)cc1 [CELECOXIB] | 2.7
COc1ccc2c(c1)c(CC(=O)O)c(C)n2C(=O)c1ccc(Cl)cc1 [INDOMETHACIN] | 8.3

tested on: Rattus norvegicus; assay: Antiinflammatory activity against carrageenan-induced albino Sprague-Dawley rat paw edema model assessed as paw diameter at 10 mg/kg, po pretreated for 1 hr followed by carrageenan challenge and measured at 1 hr post-carrageenan injection (reference value: 4.51 +/- 0.09 mm); format: functional; settings: not given

SMILES | Activity [mm]
Cc1cccc(/C=C/C2=NNC(=O)CC2)c1 | 3.99
Cc1cccc(/C=C/c2ccc(=O)[nH]n2)c1 | 3.96
COc1ccccc1/C=C/c1ccc(=O)n(-c2ccc(F)cc2)n1 | 3.97
O=C1CCC(/C=C/c2cccnc2)=NN1 | 3.92
Cc1ccc(-c2cc(C(F)(F)F)nn2-c2ccc(S(N)(=O)=O)cc2)cc1 [CELECOXIB] | 3.93
COc1ccc2c(c1)c(CC(=O)O)c(C)n2C(=O)c1ccc(Cl)cc1 [INDOMETHACIN] | 3.92

tested on: Rattus norvegicus; assay: Antiinflammatory activity against carrageenan induced albino Sprague-Dawley rat paw edema model assessed as paw edema at 10 mg/kg, po pretreated for 1 hr followed by carrageenan challenge and measured at 1 hr post-carrageenan injection (reference value: 30.3%); format: functional; settings: not given

SMILES | Activity [%]
Cc1cccc(/C=C/C2=NNC(=O)CC2)c1 | 13.6
Cc1cccc(/C=C/c2ccc(=O)[nH]n2)c1 | 11.5
COc1ccccc1/C=C/c1ccc(=O)n(-c2ccc(F)cc2)n1 | 10.5
O=C1CCC(/C=C/c2cccnc2)=NN1 | 11
Cc1ccc(-c2cc(C(F)(F)F)nn2-c2ccc(S(N)(=O)=O)cc2)cc1 [CELECOXIB] | 12.9
COc1ccc2c(c1)c(CC(=O)O)c(C)n2C(=O)c1ccc(Cl)cc1 [INDOMETHACIN] | 12.3

tested on: Rattus norvegicus; assay: Antiinflammatory activity against carrageenan induced albino Sprague-Dawley rat paw edema model assessed as paw edema at 10 mg/kg, po pretreated for 1 hr followed by carrageenan challenge and measured at 3 hrs post-carrageenan injection (reference value: 38.4%); format: functional; settings: not given

SMILES | Activity [%]
Cc1cccc(/C=C/C2=NNC(=O)CC2)c1 | 10.2
Cc1cccc(/C=C/c2ccc(=O)[nH]n2)c1 | 8.1
COc1ccccc1/C=C/c1ccc(=O)n(-c2ccc(F)cc2)n1 | 8
O=C1CCC(/C=C/c2cccnc2)=NN1 | 7.9
Cc1ccc(-c2cc(C(F)(F)F)nn2-c2ccc(S(N)(=O)=O)cc2)cc1 [CELECOXIB] | 10
COc1ccc2c(c1)c(CC(=O)O)c(C)n2C(=O)c1ccc(Cl)cc1 [INDOMETHACIN] | 9.4

tested on: not listed separately; assay: Ulcerogenicity in albino rat assessed as mild hyperemia without ulceration at 10 mg/kg, po administered as single dose after 18 hrs of starvation challenge and measured after 4 hrs; format: toxicity, organism-based; settings: in vivo; in short: as §1

SMILES | Activity
Cc1cccc(/C=C/C2=NNC(=O)CC2)c1 | Toxic

molecular target: Prostaglandin G/H synthase 1 (Homo sapiens, UniProt P23219); assay: Inhibition of human COX1 assessed as reduction in PGF2alpha production using arachidonic acid as substrate preincubated with enzyme for 10 mins followed by substrate addition by ELISA; format: single protein; settings: not given
Sequence (P23219 whole entry): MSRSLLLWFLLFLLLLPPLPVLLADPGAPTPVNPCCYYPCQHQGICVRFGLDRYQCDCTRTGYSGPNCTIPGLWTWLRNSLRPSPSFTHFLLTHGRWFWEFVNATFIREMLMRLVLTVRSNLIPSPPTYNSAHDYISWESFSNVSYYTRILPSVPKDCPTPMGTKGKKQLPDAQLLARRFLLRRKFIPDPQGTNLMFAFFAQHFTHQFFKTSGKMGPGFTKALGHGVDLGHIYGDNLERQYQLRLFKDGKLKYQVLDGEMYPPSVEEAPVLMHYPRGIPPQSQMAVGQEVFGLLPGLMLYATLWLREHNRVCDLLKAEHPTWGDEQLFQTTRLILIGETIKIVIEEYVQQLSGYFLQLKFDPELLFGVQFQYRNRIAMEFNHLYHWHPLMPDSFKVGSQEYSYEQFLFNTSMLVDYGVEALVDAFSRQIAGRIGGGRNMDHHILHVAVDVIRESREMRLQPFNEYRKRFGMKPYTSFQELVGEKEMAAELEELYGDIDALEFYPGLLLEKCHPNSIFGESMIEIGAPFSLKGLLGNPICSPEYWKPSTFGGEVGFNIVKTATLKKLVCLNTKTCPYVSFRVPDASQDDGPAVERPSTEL

SMILES | IC50 [nM]
COc1ccccc1/C=C/C1=NN(c2ccc(F)cc2)C(=O)CC1 | 540
COc1ccccc1/C=C/c1ccc(=O)[nH]n1 | 530
COc1ccccc1/C=C/c1ccc(=O)n(-c2ccc(F)cc2)n1 | 700
COc1ccccc1/C=C/c1ccc(=O)n(-c2ccccc2)n1 | 460
O=C1CCC(/C=C/c2cccnc2)=NN1 | 750

Other lines, results leading:

IC50 [nM] | SMILES
450 | Cc1cccc(/C=C/C2=NNC(=O)CC2)c1
370 | Cc1cccc(/C=C/c2ccc(=O)[nH]n2)c1
270 | COc1ccccc1/C=C/C1=NNC(=O)CC1
210 | Cc1cccc(/C=C/C2=NN(c3ccc(F)cc3)C(=O)CC2)c1
390 | COc1ccccc1/C=C/C1=NN(c2ccccc2)C(=O)CC1
240 | Cc1cccc(/C=C/c2ccc(=O)n(-c3ccc(F)cc3)n2)c1

— ChEMBL document CHEMBL4346673, “Synthesis and biological evaluation of pyridazinone derivatives as selective COX-2 inhibitors and potential anti-inflammatory agents” (Eur J Med Chem, 2019)
